In brackets after ≈: the same amount, converted by molar mass.
Key:
[1] = Cytotoxicity against human KB cells assessed growth inhibition at 10 uM after 72 hrs by MTS assay; assay type: cell-based; conditions: read-out: GI
Summary of the method: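 KB cells (from NCI) grown in DMEM with 10% FCS, penicillin-streptomycin, fungizone and glutamine, 37 °C, 5% CO2; compounds in DMSO added 24 h after plating (1% DMSO final, controls same). 72 h exposure, then MTS 3 h at 37 °C, absorbance at 490 nm; inhibition = (1 − OD490 treated/OD490 control)×100, triplicate experiments.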

[2] = molecular target: T1, Quinolone resistance protein NorA (Staphylococcus aureus) (UniProt P0A0J7); test: Inhibition of NorA in fluoroquinolone-resistant Staphylococcus aureus 1199B assessed as potentiation of 4 ug/ml of ciprofloxacin MIC at 100 ug/ml after 24 hrs by microdilution method
T1 sequence (whole entry): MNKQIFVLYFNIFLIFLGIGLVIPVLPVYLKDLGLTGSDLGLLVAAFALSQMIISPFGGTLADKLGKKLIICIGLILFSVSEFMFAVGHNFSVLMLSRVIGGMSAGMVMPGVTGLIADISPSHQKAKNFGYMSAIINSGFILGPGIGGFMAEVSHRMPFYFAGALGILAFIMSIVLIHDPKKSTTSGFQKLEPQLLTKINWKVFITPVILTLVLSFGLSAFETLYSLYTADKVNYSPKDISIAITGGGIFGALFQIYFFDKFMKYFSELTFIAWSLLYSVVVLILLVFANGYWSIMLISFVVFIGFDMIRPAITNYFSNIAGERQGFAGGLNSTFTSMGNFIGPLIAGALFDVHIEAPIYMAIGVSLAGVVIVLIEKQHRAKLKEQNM
Summary of the method: (§1)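 Combination with ciprofloxacin 4 μg/mL (MIC/4) against SA-1199B in MH broth microdilution, 10^6 CFU/mL, 24 h at 37 °C, read at 620 nm and visually. Compounds are first screened at 100 μg/mL; actives are 2-fold serially diluted. MMC4 is the lowest inhibitor concentration giving antibacterial activity with subinhibitory ciprofloxacin. Duplicates.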

Staphylococcus aureus [3] = test: Toxicity in fluoroquinolone-resistant Staphylococcus aureus 1199B expressing NorA after 24 hrs by microdilution method; assay type: organism-based; conditions: in vitro
Summary of the method: (§2)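 Broth microdilution in Mueller–Hinton broth, 10^6 CFU/mL per well from an 18 h 37 °C culture. Compounds come from 10 mg/mL DMSO stocks as 2-fold serial dilutions, top 128 mg/L. Plates run 24 h at 37 °C and are read at 620 nm and visually. MIC is the lowest concentration with complete growth inhibition. Duplicates; 2-fold variance accepted.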

[4] = tested on: Staphylococcus aureus subsp. aureus RN4220; test: Inhibition of MsrA in macrolide-resistant Staphylococcus aureus RN4220 harboring pUL5054 assessed as potentiation of 4 ug/ml of […] erythromycin MIC after 24 hrs by microdilution method (reference value: […] ug/ml)
Staphylococcus aureus [5] = test: Toxicity in Staphylococcus aureus ATCC 25923 after 24 hrs by microdilution method; assay type: organism-based
Summary of the method: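 Mueller–Hinton broth microdilution; inoculum from frozen culture grown 18 h at 37 °C, 10^6 CFU/mL per well. Compounds (10 mg/mL DMSO stock) in 2-fold serial dilutions, highest 128 mg/L, first screened at 100 μg/mL. MIC = complete growth inhibition after 24 h at 37 °C, read at 620 nm and visually; duplicate; ampicillin control.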

Staphylococcus aureus [6] = test: Toxicity in Staphylococcus aureus ATCC 25923 at 100 ug/ml after 24 hrs by microdilution method; assay type: organism-based
Summary of the method: (§3)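 Single-point screen at 100 μg/mL of compound alone in MH broth microdilution, 10^6 CFU/mL, 24 h at 37 °C. Growth is read at 620 nm and visually, giving percent growth inhibition. Compounds inhibiting more than 90% then go to MIC determination. Duplicates.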

Staphylococcus aureus [7] = test: Toxicity in fluoroquinolone-resistant Staphylococcus aureus 1199B expressing NorA at 100 ug/ml after 24 hrs by microdilution method; assay type: organism-based; summary of the method: as §3
[8] = molecular target: T1, Quinolone resistance protein NorA (Staphylococcus aureus); test: Inhibition of NorA in fluoroquinolone-resistant Staphylococcus aureus 1199B assessed as potentiation of 4 ug/ml of ciprofloxacin MIC at 1 ug/ml after 24 hrs by microdilution method; summary of the method: as §1
Staphylococcus aureus [9] = test: Antibacterial activity against Staphylococcus aureus ATCC 25923 after 24 hrs by microdilution method; assay type: functional; conditions: ATCC 25923, 24 h; summary of the method: as §2

For O=Cc1ccc(B(O)O)cc1C(F)(F)F, the inhibition at 72 h, 10 µM [1] was 100%, the Activity [2] was 16 µg/mL and the MIC (Staphylococcus aureus [3]) was 32 µg/mL (≈ 147 µM). For the same compound, the Activity [4] was 32 µg/mL and the MIC (Staphylococcus aureus [5]) was “>= 64 ug ml-1”.
In the case of OB(O)c1ccc(Oc2ccc(Cl)nc2)nc1, the inhibition at 72 h, 10 µM [1] is reported as 0%, the Activity [2] is reported as 4 µg/mL and the “growth inhibition (GI)” value (Staphylococcus aureus [6]) is reported as < 90%. The “growth inhibition (GI)” value (Staphylococcus aureus [7]) was < 90% and the MIC (Staphylococcus aureus [5]) was “>= 64 ug ml-1”.
In the case of OB(O)c1cc(Cl)cnc1Cl, the Activity [2] is reported as 16 µg/mL, the MIC (Staphylococcus aureus [3]) is reported as > 128 µg/mL and the “growth inhibition (GI)” value (Staphylococcus aureus [6]) is reported as < 90%. The MIC (Staphylococcus aureus [5]) was “>= 64 ug ml-1”.
In the case of OB(O)c1ccc(Oc2cncc(Cl)c2)nc1, the inhibition at 72 h, 10 µM [1] is reported as 0%, the Activity [2] is reported as 8 µg/mL and the “growth inhibition (GI)” value (Staphylococcus aureus [6]) is reported as < 90%. The “growth inhibition (GI)” value (Staphylococcus aureus [7]) was < 90% and the MIC (Staphylococcus aureus [5]) was “>= 64 ug ml-1”.
For OB(O)c1ccc2ccccc2c1, the inhibition at 72 h, 10 µM [1] was 3%, the Activity [2] was 4 µg/mL and the MIC (Staphylococcus aureus [3]) was > 128 µg/mL.
In the case of OB(O)c1ccc(OCc2ccccc2)nc1, the inhibition at 72 h, 10 µM [1] is reported as 2%, the Activity [2] is reported as 1 µg/mL and the “growth inhibition (GI)” value (Staphylococcus aureus [6]) is reported as < 90%. The fold change (FC) [8] was 4, the “growth inhibition (GI)” value (Staphylococcus aureus [7]) was < 90% and the MIC (Staphylococcus aureus [5]) was “>= 64 ug ml-1”.
In the case of OB(O)c1ccc(Br)nc1, the inhibition at 72 h, 10 µM [1] is reported as 1%, the Activity [2] is reported as 8 µg/mL and the “growth inhibition (GI)” value (Staphylococcus aureus [6]) is reported as < 90%. The “growth inhibition (GI)” value (Staphylococcus aureus [7]) was < 90% and the MIC (Staphylococcus aureus [5]) was “>= 64 ug ml-1”.
In the case of Cc1c(B(O)O)ccc2ccccc12, the inhibition at 72 h, 10 µM [1] is reported as 0%, the Activity [2] is reported as 8 µg/mL and the “growth inhibition (GI)” value (Staphylococcus aureus [6]) is reported as < 90%. For the same compound, the “growth inhibition (GI)” value (Staphylococcus aureus [7]) was < 90% and the MIC (Staphylococcus aureus [5]) was “>= 64 ug ml-1”.
In the case of OB(O)c1cccnc1F, the inhibition at 72 h, 10 µM [1] is reported as 4%, the Activity [2] is reported as 8 µg/mL and the “growth inhibition (GI)” value (Staphylococcus aureus [6]) is reported as < 90%. The “growth inhibition (GI)” value (Staphylococcus aureus [7]) was < 90% and the MIC (Staphylococcus aureus [5]) was “>= 64 ug ml-1”.
For CC(=O)n1ncc2c(B3OC(C)(C)C(C)(C)O3)cccc21, the inhibition at 72 h, 10 µM [1] was 0%, the Activity [2] was 8 µg/mL and the “growth inhibition (GI)” value (Staphylococcus aureus [6]) was < 90%. The “growth inhibition (GI)” value (Staphylococcus aureus [7]) was < 90% and the MIC (Staphylococcus aureus [5]) was “>= 64 ug ml-1”.
With CC(C)(O)C(C)(C)OB(OC(C)(C)C(C)(C)O)c1ccnc(F)c1 the inhibition at 72 h, 10 µM [1] was 0%, the Activity [2] was 2 µg/mL and the “growth inhibition (GI)” value (Staphylococcus aureus [6]) was < 90%. The “growth inhibition (GI)” value (Staphylococcus aureus [7]) was < 90% and the MIC (Staphylococcus aureus [5]) was “>= 64 ug ml-1”.
In the case of CC(C)(O)C(C)(C)OB(OC(C)(C)C(C)(C)O)c1cc(Br)cnc1F, the Activity [2] is reported as 64 µg/mL, the MIC (Staphylococcus aureus [3]) is reported as 128 µg/mL (≈ 305 µM) and the “growth inhibition (GI)” value (Staphylococcus aureus [6]) is reported as < 90%. The MIC (Staphylococcus aureus [5]) was “>= 64 ug ml-1”.
For CC(C)(O)C(C)(C)OB(OC(C)(C)C(C)(C)O)c1ccc(Br)nc1, the inhibition at 72 h, 10 µM [1] was 0%, the Activity [2] was 8 µg/mL and the “growth inhibition (GI)” value (Staphylococcus aureus [6]) was < 90%. The “growth inhibition (GI)” value (Staphylococcus aureus [7]) was < 90% and the MIC (Staphylococcus aureus [5]) was “>= 64 ug ml-1”.
For CC1(C)S[C@@H]2[C@H](NC(=O)[C@H](N)c3ccccc3)C(=O)N2[C@H]1C(=O)O [AMPICILLIN], the MIC (Staphylococcus aureus [9]) was 0.25 µg/mL (≈ 0.715 µM) and the MIC (Staphylococcus aureus [5]) was “>= 64 ug ml-1”.
For O=C(O)c1cn(C2CC2)c2cc(N3CCNCC3)c(F)cc2c1=O [CIPROFLOXACIN], the MIC (Staphylococcus aureus [9]) was 0.5 µg/mL (≈ 1.51 µM) and the MIC (Staphylococcus aureus [5]) was “>= 64 ug ml-1”.
With OB(O)c1ccc(Cl)nc1 the inhibition at 72 h, 10 µM [1] was 1%, the Activity [2] was 8 µg/mL and the “growth inhibition (GI)” value (Staphylococcus aureus [6]) was < 90%. For the same compound, the “growth inhibition (GI)” value (Staphylococcus aureus [7]) was < 90% and the MIC (Staphylococcus aureus [5]) was “>= 64 ug ml-1”.
For OB(O)c1ccsc1, the inhibition at 72 h, 10 µM [1] was 0%, the Activity [2] was 8 µg/mL and the “growth inhibition (GI)” value (Staphylococcus aureus [6]) was < 90%. The “growth inhibition (GI)” value (Staphylococcus aureus [7]) was < 90% and the MIC (Staphylococcus aureus [5]) was “>= 64 ug ml-1”.
In the case of CC(C)(O)C(C)(C)OB(OC(C)(C)C(C)(C)O)c1cc(Cl)cnc1Cl, the Activity [2] is reported as > 128 µg/mL, the MIC (Staphylococcus aureus [3]) is reported as 128 µg/mL (≈ 326 µM) and the “growth inhibition (GI)” value (Staphylococcus aureus [6]) is reported as < 90%. The MIC (Staphylococcus aureus [5]) was “>= 64 ug ml-1”.

— ChEMBL document CHEMBL3232989, “First identification of boronic species as novel potential inhibitors of the Staphylococcus aureus NorA efflux pump” (J Med Chem, 2014)
